Columns and labels:
BNC3 = test: Antiproliferative activity against human BNC3 cells assessed as suppression of cell growth incubated for 24 to 72 hrs by CCK-8 assay; assay type: functional, cell-based; conditions: dose 10-300 µM, time 24-72 hrs
In short: (§1)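 Primary patient-derived glioblastoma lines were grown in RPMI 1640 with 10% FBS. Cells were seeded at 3,000 per well and dosed 24 h later at 10, 50, 100, 200 and 300 μM for 24 or 72 h, with BiCNU as control. CCK-8 was added and OD450 read after 2 h at 37 °C. Data are % cell survival, from 3 independent replicates.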

[1] = Antiproliferative activity against human BNC3 cells assessed as inhibition of cell growth incubated for 72 hrs by CCK-8 assay; assay type: functional, cell-based; conditions: BNC3, 72 h; in short: as §1
WSU-HN30 = test: Antiproliferative activity against human WSU-HN30 cells assessed as suppression of cell growth incubated for 24 to 72 hrs by CCK-8 assay; assay type: functional, cell-based; conditions: dose 10-300 µM, time 24-72 hrs
In short: (§2)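 Radiotherapy-resistant HNSCC lines were used: HN30 from pharynx SCC and HN31 from a lymph-node metastasis of the same patient. Cells in RPMI 1640 with 10% FBS were seeded at 3,000 per well and treated 24 h later with 10–300 μM (5 levels) for 24 or 72 h, with cisplatin as control. CCK-8 was read at OD450 after 2 h. Data are % survival, n = 3 independent experiments.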

WSU-HN31 = test: Antiproliferative activity against human WSU-HN31 cells assessed as suppression of cell growth incubated for 24 to 72 hrs by CCK-8 assay; assay type: functional, cell-based; conditions: dose 10-300 µM, time 24-72 hrs; in short: as §2
[2] = Antiproliferative activity against human BNC6 cells assessed as inhibition of cell growth incubated for 72 hrs by CCK-8 assay; assay type: functional, cell-based; conditions: BNC6, 72 h; in short: as §1
BNC6 = test: Antiproliferative activity against human BNC6 cells assessed as suppression of cell growth incubated for 24 to 72 hrs by CCK-8 assay; assay type: functional, cell-based; conditions: dose 10-300 µM, time 24-72 hrs; in short: as §1
[3] = (§3) Cytotoxicity against human MCF-10A cells assessed as inhibition of cell growth incubated for 24 hrs by Hoechst 33342/propidium iodide staining based fluorescence analysis; assay type: toxicity; conditions: human, MCF-10A cells
[4] = Antiproliferative activity against human WSU-HN30 cells assessed as inhibition of cell growth incubated for 72 hrs by CCK-8 assay; assay type: functional, cell-based; conditions: WSU-HN30, 72 h; in short: as §2
MCF7 [5] = test: Antiproliferative activity against human MCF7 cells assessed as inhibition of cell growth incubated for 24 hrs by Hoechst 33342/propidium iodide staining based fluorescence analysis; assay type: functional; conditions: MCF7, 24 h
[6] = (§4) Cytotoxicity against human MCF-10A cells assessed as inhibition of cell growth incubated for 72 hrs by Hoechst 33342/propidium iodide staining based fluorescence analysis; assay type: toxicity; conditions: human, MCF-10A cells
[7] = Antiproliferative activity against human WSU-HN31 cells assessed as inhibition of cell growth incubated for 72 hrs by CCK-8 assay; assay type: functional, cell-based; conditions: WSU-HN31, 72 h; in short: as §2
MDA-MB-231 = test: Antiproliferative activity against human MDA-MB-231 cells assessed as inhibition of cell growth incubated for 72 hrs by Hoechst 33342/propidium iodide staining based fluorescence analysis; assay type: functional; conditions: MDA-MB-231, 72 h
SK-BR-3 = test: Antiproliferative activity against human SK-BR-3 cells assessed as inhibition of cell growth incubated for 72 hrs by Hoechst 33342/propidium iodide staining based fluorescence analysis; assay type: functional; conditions: SK-BR-3, 72 h
MCF7 [8] = test: Antiproliferative activity against human MCF7 cells assessed as inhibition of cell growth incubated for 72 hrs by Hoechst 33342/propidium iodide staining based fluorescence analysis; assay type: functional; conditions: MCF7, 72 h
MCF-10A [9] = test: as §3; assay type: toxicity; conditions: mcf-10a
MCF-10A [10] = test: as §4; assay type: toxicity; conditions: mcf-10a

Structure (SMILES) | Activity (BNC3) | IC50 [1] [mM] | Activity (WSU-HN30) | Activity (WSU-HN31) | IC50 [2] [mM] | Activity (BNC6) | IC50 at 24 h [3] [mM] | IC50 [4] [mM] | IC50 (MCF7 [5]) [mM] | IC50 at 72 h [6] [mM] | IC50 [7] [mM] | IC50 (MDA-MB-231) [mM] | IC50 (SK-BR-3) [mM] | IC50 (MCF7 [8]) [mM] | IC50 (MCF-10A [9]) [mM] | IC50 (MCF-10A [10]) [mM]
C=C(C[C@H](N)C(=O)O)C(=O)Nc1ccccc1 | Dose-Dependent Effect | 0.217 | Dose-Dependent Effect | Dose-Dependent Effect | 0.21 | Dose-Dependent Effect | > 1 | 0.0929 | > 1 | > 1 | 0.199 |  |  |  |  | 
C=C1C[C@@H](C(=O)OC(C)(C)C)NC1=O |  |  |  |  |  |  |  |  |  | > 1 |  | < 1 | > 1 | > 1 |  | 
O=C(c1cc(Cc2n[nH]c(=O)c3ccccc23)ccc1F)N1CCN(C(=O)C2CC2)CC1 [OLAPARIB] |  |  |  |  |  |  |  |  | > 1 | > 1 |  | < 1 | < 1 | < 1 | > 1 | 
C=C1C[C@@H](C(=O)OCC)N(C(=O)OC(C)(C)C)C1=O |  |  |  |  |  |  |  |  |  | > 1 |  | > 1 | > 1 | > 1 |  | 
C=C(C[C@H](N)C(=O)O)C(=O)NC1CC1 | Dose-Dependent Effect | 0.171 | Dose-Dependent Effect | Dose-Dependent Effect | 0.187 | Dose-Dependent Effect | > 1 | 0.105 |  | > 1 | 0.196 |  |  |  |  | 
C=C(C[C@H](NC(=O)OC(C)(C)C)C(=O)OC(C)(C)C)C(=O)Nc1ccc(Cl)cc1 |  |  |  |  |  |  |  |  |  | > 1 |  | > 1 | > 1 | > 1 |  | 
C=C(C[C@H](NC(=O)OC(C)(C)C)C(=O)OC(C)(C)C)C(=O)N1CCCCC1 |  |  |  |  |  |  |  |  |  | > 1 |  | < 1 | < 1 | < 1 |  | 
C=C(C[C@H](NC(=O)OC(C)(C)C)C(=O)OCC)C(=O)Nc1ccc(Cl)cc1 |  |  |  |  |  |  |  |  |  | > 1 |  | > 1 | < 1 | > 1 |  | 
O=NN(CCCl)C(=O)NCCCl [CARMUSTINE] |  | 0.157 |  |  | 0.16 |  |  |  |  |  |  |  |  |  |  | 
C=C(C[C@H](NC(=O)OC(C)(C)C)C(=O)OC(C)(C)C)C(=O)NCc1ccc([N+](=O)[O-])cc1 |  |  |  |  |  |  |  |  |  | > 1 |  | < 1 | < 1 | > 1 |  | 
C=C(C[C@H](N)C(=O)O)C(=O)N1CCCCC1 | Dose-Dependent Effect | 0.158 | Dose-Dependent Effect | Dose-Dependent Effect | 0.199 | Dose-Dependent Effect | > 1 | 0.097 |  | > 1 | 0.207 |  |  |  |  | 
C=C(C[C@H](NC(=O)OC(C)(C)C)C(=O)OC(C)(C)C)C(=O)Nc1ccccc1 |  |  |  |  |  |  |  |  |  | > 1 |  | < 1 | < 1 | > 1 |  | 
C=C(C[C@H](N)C(=O)O)C(=O)NCc1ccccc1 | Dose-Dependent Effect | 0.171 | Dose-Dependent Effect | Dose-Dependent Effect | 0.189 | Dose-Dependent Effect | > 1 | 0.119 | > 1 | > 1 | 0.199 |  |  |  |  | 
C=C(C[C@H](NC(=O)OC(C)(C)C)C(=O)OCC)C(=O)NC1CC1 |  |  |  |  |  |  |  |  |  | > 1 |  | > 1 | > 1 | > 1 |  | 
C=C(C[C@H](N)C(=O)O)C(=O)NCc1ccc([N+](=O)[O-])cc1 | Dose-Dependent Effect | 0.156 | Dose-Dependent Effect | Dose-Dependent Effect | 0.18 | Dose-Dependent Effect | > 1 | 0.0918 |  | > 1 | 0.194 |  |  |  |  | 
C=C(C[C@H](NC(=O)OC(C)(C)C)C(=O)OC(C)(C)C)C(N)=O |  |  |  |  |  |  |  |  |  | > 1 |  | > 1 | < 1 | < 1 |  | 
CC/C(=C(\c1ccccc1)c1ccc(OCCN(C)C)cc1)c1ccccc1 [TAMOXIFEN] |  |  |  |  |  |  |  |  |  |  |  | < 1 | < 1 | < 1 | > 1 | > 1

From ChEMBL document CHEMBL5236662, “Synthesis and biological evaluation of tert-butyl ester and ethyl ester prodrugs of L-γ-methyleneglutamic acid amides for cancer” (Bioorg Med Chem, 2023)
